Assay results: ChEMBL document CHEMBL3865813, “Neolignans from the Arils of Myristica fragrans as Potent Antagonists of CC Chemokine Receptor 3” (J Nat Prod, 2016)
Activity calls are given as the source filed them. The calls are words filed in the database; no cut-off is given here.

What follows are molecules tested against T1, C-C chemokine receptor type 3 (Homo sapiens) (UniProt P51677) (assay: Antagonist activity at human EGFP-fused CCR3 expressed in mouse L1.2 cells assessed as inhibition of CCL11-induced chemotaxis at 1 uM measured after 1.5 hrs by PicoGreen dsDNA reagent-based assay). Settings: not given.
T1 sequence (whole entry): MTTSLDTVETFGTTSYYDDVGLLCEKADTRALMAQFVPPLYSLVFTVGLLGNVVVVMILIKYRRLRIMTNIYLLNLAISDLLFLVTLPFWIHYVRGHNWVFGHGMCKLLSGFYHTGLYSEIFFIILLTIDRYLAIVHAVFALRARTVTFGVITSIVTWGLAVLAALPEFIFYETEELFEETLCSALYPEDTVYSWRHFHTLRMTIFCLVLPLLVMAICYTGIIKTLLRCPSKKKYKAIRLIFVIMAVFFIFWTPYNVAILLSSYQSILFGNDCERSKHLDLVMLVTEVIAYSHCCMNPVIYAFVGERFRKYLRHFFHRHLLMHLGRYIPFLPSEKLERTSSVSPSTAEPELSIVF
Assay type: cell-based
Procedure, shortened: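 Human CCR3 was stably expressed in mouse pre-B L1.2 cells by a retroviral pMX-IRES-EGFP vector, and EGFP+ cells were sorted. Test sample was at 1 μM (DMSO, 0.5% final) with 10 nM CCL11 in lower wells (phenol red-free RPMI/BSA). Cells at 8 × 10^6/mL crossed a 5 μm filter for 1.5 h at 37 °C. Migrated cells were lysed (0.1% Triton X-100) and quantified with PicoGreen. Three experiments, Dunnett's test vs control.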
`C=CCc1cc(OC)c(O[C@@H](C)[C@H](OC(C)=O)c2ccc(OC)c(OC)c2)c(OC)c1` was tested, and the inhibition was “Active”. For `C=CCc1cc(OC)c(O[C@H](C)[C@@H](O)c2cc(OC)c(O)c(OC)c2)c(OC)c1`, the inhibition was “Active”. For `C/C=C/c1cc(OC)c2c(c1)[C@@H](C)[C@H](c1cc(OC)c(O)c(OC)c1)O2`, the inhibition was “Active”. In the case of `C=CCc1cc(OC)c2c(c1)OCO2`, the inhibition is reported as “Active”. In the case of `C/C=C/c1cc(OC)c2c(c1)[C@@H](C)[C@H](c1ccc(O)c(OC)c1)O2`, the inhibition is reported as “Active”. In the case of `C=CCc1cc(OC)c(O[C@H](C)[C@@H](O)c2ccc3c(c2)OCO3)c(OC)c1`, the inhibition is reported as “Active”. For `COc1cc([C@H]2Oc3c(OC)cc(/C=C/C=O)cc3[C@@H]2C)ccc1O`, the inhibition was “Active”. `COc1cc([C@H]2O[C@@H](c3ccc(O)c(OC)c3)[C@H](C)[C@@H]2C)ccc1O` was tested, and the inhibition was “Active”. `C=CCc1cc(OC)c(O[C@H](C)Cc2ccc3c(c2)OCO3)c(OC)c1` was tested, and the inhibition was “Active”. `COc1cc([C@H]2O[C@@H](c3ccc(O)c(OC)c3)[C@@H](C)[C@@H]2C)ccc1O` was tested, and the inhibition was “Active”.

Species: Mus musculus
Test: Cytotoxicity against mouse L1.2 cells at 1.5 uM
Assay type: toxicity, cell-based
Settings: l1.2, 1.5 µM
`C=CCc1cc(OC)c(O[C@H](C)[C@@H](O)c2cc(OC)c(O)c(OC)c2)c(OC)c1` was tested, and the Activity was “Non-Toxic”.
